Data reported in ChEMBL document CHEMBL1134294, “A prodrug form of a Plasmodium falciparum glutathione reductase inhibitor conjugated with a 4-anilinoquinoline” (J Med Chem, 2001).
The source made the active and inactive calls. The rule behind the calls is not given here.

Assays:
[1] = Susceptibility of compound to hydrolysis at 37 degrees C for RPMI-10% human serum; type: ADME; conditions: RPMI with 10% human serum
Outline: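 Prodrug (100 μM final, from 1 mM stock in 10% aqueous DMSO) is held in RPMI with 10% human serum at 37 °C and sampled from 0 to 77.5 h. Samples are mixed with EtOH plus internal reference, centrifuged, and the supernatant is analysed by HPLC. Half-life of ester disappearance is the mean of two determinations.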

Plasmodium falciparum = test: Effective dose against chloroquine-resistant Plasmodium falciparum FcB1R; type: functional
Outline: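 Asynchronous cultures in human erythrocytes (0.5% parasitemia, 1% hematocrit) received serially diluted drug, DMSO ≤0.1%. After 24 h at 37 °C, 0.5 μCi [3H]hypoxanthine was added and incubation continued another 24 h. Growth inhibition was taken versus drug-free control, ED50 read from the concentration–response curve, and reported as mean of ≥3 independent experiments.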

[2] = Susceptibility of compound to hydrolysis at 37 degrees C at pH 5.0 acetate medium; type: ADME
Outline: (§1)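 Prodrug (100 μM final, from 1 mM stock in 10% aqueous DMSO) is incubated at 37 °C in pH 7.4 phosphate buffer (150 mM NaCl, 4 mM NaH₂PO₄, 25 mM NaHCO₃) or pH 5.0 acetate (150 mM NaCl, 10 mM NaOAc). Half-life of ester disappearance is found by HPLC as the mean of two determinations.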

Mus musculus = test: Percentage excess MST, when used as the chlorohydrate in mice infected with Plasmodium berghei (i.p., 40 mg/kg); type: functional; conditions: route intraperitoneal
Outline: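 Female Swiss CD-1 mice (four weeks, 20–25 g), three per group, were infected ip with about 10^7 P. berghei ANKA parasitized erythrocytes. Dosing was 40 mg/kg in 100% DMSO, given orally at infection, then ip over the following 4 days. Parasitemia was counted daily. Activity was scored as percentage excess mean survival time over DMSO-treated infected controls.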

Plasmodium berghei = test: Parasitaemia (%) on day 4 in Plasmodium berghei infected mice (Mus musculus) at 40 mg/kg intraperitoneal dose; type: functional
Outline: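 Female Swiss CD-1 mice (four-week-old, 20–25 g, three per group) are infected ip with about 10⁷ P. berghei ANKA 65 parasitized erythrocytes from a donor. On the day of infection they receive 40 mg/kg orally in 100% DMSO, then daily ip for 4 days. Parasitemia is counted daily. Controls get DMSO only.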

[3] = Susceptibility of compound to hydrolysis at 37 degrees C at pH 7.4 phosphate buffer; type: ADME; outline: as §1
[4] = molecular target: Glutathione reductase (Plasmodium falciparum 3D7) (UniProt O15770); test: In vitro inhibition of Plasmodium falciparum Glutathione Reductase; Not active; conditions: Plasmodium falciparum FcB1
Glutathione reductase (Plasmodium falciparum 3D7), sequence (O15770 whole entry): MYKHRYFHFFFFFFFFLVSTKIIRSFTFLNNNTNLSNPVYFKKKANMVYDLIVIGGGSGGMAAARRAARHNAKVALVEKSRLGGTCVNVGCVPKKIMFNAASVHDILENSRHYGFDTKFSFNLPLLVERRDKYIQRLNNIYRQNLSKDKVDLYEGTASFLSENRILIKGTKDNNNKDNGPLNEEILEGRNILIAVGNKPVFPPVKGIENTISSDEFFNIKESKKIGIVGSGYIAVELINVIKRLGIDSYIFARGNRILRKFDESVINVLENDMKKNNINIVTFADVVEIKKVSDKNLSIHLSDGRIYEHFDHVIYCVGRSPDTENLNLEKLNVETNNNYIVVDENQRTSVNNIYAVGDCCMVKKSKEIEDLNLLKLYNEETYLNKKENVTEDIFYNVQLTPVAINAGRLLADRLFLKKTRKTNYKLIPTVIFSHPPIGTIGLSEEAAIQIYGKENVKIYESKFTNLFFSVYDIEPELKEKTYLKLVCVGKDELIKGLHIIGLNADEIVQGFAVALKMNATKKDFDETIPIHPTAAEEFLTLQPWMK
Outline: (§2)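 Recombinant purified GR (about 5 mU/ml) with 100 μM NADPH in 47 mM potassium phosphate, 200 mM KCl, 1 mM EDTA, pH 6.9, at 25 °C. Enzyme, NADPH and inhibitor are premixed and the reaction is started with 100 μM GSSG. NADPH loss is read at 340 nm. IC50 is taken from increasing inhibitor concentrations in 1% final DMSO, run in duplicate.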

[5] = molecular target: T1, Glutathione reductase, mitochondrial (Homo sapiens) (UniProt P00390); test: In vitro inhibition of human Glutathione Reductase; Not active; outline: as §2
T1 sequence (whole entry): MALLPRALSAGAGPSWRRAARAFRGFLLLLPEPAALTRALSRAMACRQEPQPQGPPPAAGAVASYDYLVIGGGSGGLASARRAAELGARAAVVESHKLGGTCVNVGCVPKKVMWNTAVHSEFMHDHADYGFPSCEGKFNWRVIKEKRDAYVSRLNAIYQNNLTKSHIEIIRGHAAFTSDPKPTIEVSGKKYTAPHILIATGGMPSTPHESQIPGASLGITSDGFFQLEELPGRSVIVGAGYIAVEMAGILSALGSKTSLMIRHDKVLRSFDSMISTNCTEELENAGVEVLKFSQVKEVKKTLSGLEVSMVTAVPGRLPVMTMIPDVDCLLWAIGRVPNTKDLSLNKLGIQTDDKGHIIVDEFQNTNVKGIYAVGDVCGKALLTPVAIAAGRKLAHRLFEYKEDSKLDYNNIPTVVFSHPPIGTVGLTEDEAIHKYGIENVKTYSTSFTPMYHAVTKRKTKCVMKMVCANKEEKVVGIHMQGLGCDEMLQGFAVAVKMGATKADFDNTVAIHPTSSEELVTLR

[6] = molecular target: T1, Glutathione reductase, mitochondrial (Homo sapiens); test: Competitive inhibition of human Glutathione Reductase
[7] = molecular target: Glutathione reductase (Plasmodium falciparum 3D7) (UniProt O15770); test: Competitive inhibition of Plasmodium falciparum Glutathione Reductase; conditions: Plasmodium falciparum FcB1
[8] = molecular target: T2, Glutathione reductase, mitochondrial (Homo sapiens, UniProt P00390); test: In vitro inhibition of human Glutathione Reductase; outline: as §2
T2 sequence (P00390 whole entry): T1 sequence (whole entry)

Glutathione reductase = Glutathione reductase (Plasmodium falciparum 3D7, UniProt O15770); test: In vitro inhibition of Plasmodium falciparum Glutathione Reductase; design: species or system FcB1; outline: as §2
Glutathione reductase, sequence (O15770 whole entry): as the sequence (O15770 whole entry) above

[9] = read-out: ED50 (the source's name)

Structure (SMILES) | half-life [1] [h] | EC50 (Plasmodium falciparum; read-out: ED50) [µM] | half-life [2] [h] | half-life [3] [h] | EC50 (Plasmodium falciparum; [9]) [µM] | Ki.c [6] | Ki.c [7] [µM] | IC50 [8] [µM] | IC50 (Glutathione reductase) [µM] | also measured
CC1=C(CCCCC(=O)OCc2cc(NC(=O)CN3CCCCC3)cc(Nc3ccnc4cc(Cl)ccc34)c2)C(=O)c2c(O)cccc2C1=O | > 80 | 0.0287 | > 80 | > 80 |  |  |  |  |  | Excess MST (Mus musculus): 39%; Parasitaemia (Plasmodium berghei): 9%
COC(=O)CCCCCC1=C(C)C(=O)c2ccccc2C1=O | > 3 |  | 0.5 | 1 | 10.8 |  |  |  |  | NA [4]: inactive; NA [5]: inactive
CC1=C(CCCCCC(=O)O)C(=O)c2ccccc2C1=O |  |  |  |  | 3.5 | 1.9 µM | 0.5 | 2.6 | 0.5 | 
CC1=C(CCCCCC(=O)OCc2cc(NC(=O)CN3CCCCC3)cc(Nc3ccnc4cc(Cl)ccc34)c2)C(=O)c2c(O)cccc2C1=O |  | 0.056 |  |  |  |  |  |  |  | 
CC1=C(CCCCCC(=O)O)C(=O)c2c(O)cccc2C1=O |  |  |  |  | 8.2 | 0.75 µM | 2.3 | 0.75 | 1.3 | 
CCN(CCCC(C)Nc1ccnc2cc(Cl)ccc12)CCOC(=O)CCCCCC1=C(C)C(=O)c2ccccc2C1=O (stereo not drawn) | > 80 |  | > 80 | > 80 | 0.107 |  |  |  |  | 
CC1=C(CCCCCNC(=O)OCc2cc(NC(=O)CN3CCCCC3)cc(Nc3ccnc4cc(Cl)ccc34)c2)C(=O)c2ccccc2C1=O |  | 0.144 |  |  |  |  |  |  |  | 
CC1=C(CCCCC(=O)O)C(=O)c2ccccc2C1=O |  |  |  |  | 2.8 | 1.8 | 3.1 | 2.7 | 4 | 
